Measured values published in ChEMBL document CHEMBL1158984, “Hypolipidemic, anti-inflammatory, and antineoplastic activity and cytotoxicity of flavonolignans isolated from Hydnocarpus wightiana seeds” (J Nat Prod, 1991).
≈ marks a conversion by molar mass, not a printed value.

Legend:
Mus musculus [1] = test: Hypolipidemic activity in CF1 mouse assessed as serum triglyceride level at 150 mg/kg/day administered for 16 days measured on day 16 relative to control; type: functional
Summary of the method: (§1)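 Male CF1 mice (28 g) were dosed daily for 16 days, with drug suspended in 1% carboxymethylcellulose. On days 9 and 16 blood was drawn from the tail vein and serum spun at 3000 g for 3 min. Total cholesterol was measured by the Liebermann-Burchard reaction and triglyceride by a commercial kit. Results are percent of vehicle control, n = 6, mean ± SD, Student's t-test.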

Mus musculus [2] = test: Hypolipidemic activity in CF1 mouse assessed as serum cholesterol level at 150 mg/kg/day administered for 16 days measured on day 9 relative to control; type: functional; summary of the method: as §1
Mus musculus [3] = test: Hypolipidemic activity in CF1 mouse assessed as serum triglyceride level at 150 mg/kg/day administered for 16 days measured on day 16 relative to control
KB = test: Cytotoxicity against human KB cells after 3 days by trypan blue exclusion technique; type: functional; settings: 72 h, read-out: ED50 (the source's name)
Summary of the method: (§2)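 Tumor cells were mixed on day 0 with sterile drug at 1–100 µg/ml (from 1 mM stock in 0.05% Tween 80 water) in growth medium, 1 ml final. Cells were counted on day 3, while growth was still logarithmic. The concentration killing 50% of cells was read from a semilog plot.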

[4] = Cytotoxicity against human MB9812 cells after 3 days by trypan blue exclusion technique; type: functional; settings: MB9812, 72 h, read-out: ED50 (the source's name); summary of the method: as §2
[5] = Cytotoxicity against human HeLaS3 cells after 3 days by trypan blue exclusion technique; type: functional; settings: HeLa S3, 72 h, read-out: ED50 (the source's name); summary of the method: as §2
[6] = Cytotoxicity against human EH118MG cells after 3 days by trypan blue exclusion technique; type: functional; settings: 72 h, read-out: ED50 (the source's name); summary of the method: as §2
[7] = Cytotoxicity against human TMOLT3 cells after 3 days by trypan blue exclusion technique; type: functional; settings: MOLT-3, 72 h, read-out: ED50 (the source's name); summary of the method: as §2
SW480 = test: Cytotoxicity against human SW480 cells after 3 days by trypan blue exclusion technique; type: functional; settings: SW480, 72 h, read-out: ED50 (the source's name); summary of the method: as §2
L1210 = test: Cytotoxicity against mouse L1210 cells after 3 days by trypan blue exclusion technique; type: functional; settings: L1210, 72 h, read-out: ED50 (the source's name); summary of the method: as §2
Mus musculus [8] = test: Hypolipidemic activity in CF1 mouse assessed as serum cholesterol level at 8 mg/kg/day, ip administered for 16 days measured on day 16 relative to control; type: functional; settings: route intraperitoneal; summary of the method: as §1
Mus musculus [9] = test: Hypolipidemic activity in CF1 mouse assessed as serum cholesterol level at 8 mg/kg/day, ip administered for 16 days measured on day 9 relative to control; type: functional; settings: route intraperitoneal; summary of the method: as §1
Mus musculus [10] = test: Hypolipidemic activity in CF1 mouse assessed as serum cholesterol level at 8 mg/kg/day, ip administered for 16 days measured on day 16 relative to control
Mus musculus [11] = test: Antiinflammatory activity against CF1 mouse assessed as inhibition of carrageenan-induced paw edema at 8 mg/kg/day, ip administered 30 mins before carrageenan challenge measured after 3 hrs relative to control; type: functional; settings: route intraperitoneal
Summary of the method: (§3)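 CF1 male mice (ca. 25 g) got drug ip in 0.05% Tween 80 water twice, 3 h and 30 min before 0.2 ml of 1% carrageenan in 0.9% saline was injected into the right hind plantar surface. The left foot got saline as baseline. After 3 h both feet were cut off at the ankle and paw weight gain was compared; results are percent inhibition, n = 6, mean ± SD.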

[12] = Cytotoxicity against human TE-418 cells after 3 days by trypan blue exclusion technique; type: functional; settings: TE-418, 72 h, read-out: ED50 (the source's name); summary of the method: as §2
Ehrlich = test: In vivo antineoplastic activity against mouse Ehrlich ascite carcinoma cells xenografted in CF1 mouse assessed as inhibition of tumor growth at 8 mg/kg/day after 9 days relative to control; type: functional; settings: 216 h
Summary of the method: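 On day 0, CF1 male mice (ca. 25 g) received 2 × 10^6 Ehrlich ascites cells ip in isotonic saline. Drug in 0.05% Tween 80 water was given at 8 mg/kg/day on days 1–9. On day 10 ascites fluid was collected, and volume and packed-cell volume per animal were used to calculate percent tumor growth inhibition; n = 6, mean ± SD.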

Mus musculus [13] = test: Toxicity in CF1 mouse assessed as change in CNS and motor activity at 8 mg/kg/day administered in multiple doses for 16 days; type: organism-based; settings: in vivo, 384 h
Summary of the method: (§4)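 During 16 days of multiple ip dosing at 8 mg/kg/day, mice were watched for body weight loss, food consumption, and behavioral, CNS and motor activity.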

Mus musculus [14] = test: Toxicity in CF1 mouse assessed as change in food consumption at 8 mg/kg/day administered in multiple doses for 16 days; type: organism-based; settings: in vivo, 384 h; summary of the method: as §4
Mus musculus [15] = test: Toxicity in CF1 mouse assessed as body weight loss at 8 mg/kg/day administered in multiple doses for 16 days; type: organism-based; settings: in vivo, 384 h; summary of the method: as §4
Mus musculus [16] = test: Toxicity in CF1 mouse assessed as behavioral changes at 8 mg/kg/day administered in multiple doses for 16 days; type: organism-based; settings: in vivo, 384 h; summary of the method: as §4
Mus musculus [17] = test: Antiinflammatory activity against CF1 mouse assessed as inhibition of carrageenan-induced paw edema at 10 mg/kg administered 30 mins before carrageenan challenge measured after 3 hrs relative to control; type: functional; summary of the method: as §3
Mus musculus [18] = test: Antiinflammatory activity against CF1 mouse assessed as inhibition of carrageenan-induced paw edema at 50 mg/kg administered 30 mins before carrageenan challenge measured after 3 hrs relative to control; type: functional; summary of the method: as §3

SMILES	EC50 (KB)	EC50 [4]	EC50 [5]	EC50 [6]	EC50 [7]	EC50 (SW480)	EC50 (L1210)	Activity (Mus musculus [8])	Activity (Mus musculus [9])	Activity (Mus musculus [10])	inhibition in vivo at 8 mg/kg/day (Mus musculus [11])	EC50 [12]	inhibition in vivo at 8 mg/kg/day (Ehrlich)	also measured
CCOC(=O)C(C)(C)Oc1ccc(Cl)cc1 [CLOFIBRATE]	–	–	–	–	–	–	–	–	–	–	–	–	–	Activity (Mus musculus [1]): 75%; Activity (Mus musculus [2]): 88%; Activity (Mus musculus [3]): 75%
Nc1ccn([C@@H]2O[C@H](CO)[C@@H](O)[C@@H]2O)c(=O)n1 [CYTARABINE]	2.84 µg/mL (≈ 11.7 µM)	4.6 µg/mL (≈ 18.9 µM)	2.13 µg/mL (≈ 8.76 µM)	1.88 µg/mL (≈ 7.73 µM)	2.67 µg/mL (≈ 11 µM)	3.42 µg/mL (≈ 14.1 µM)	2.76 µg/mL (≈ 11.3 µM)	–	–	–	–	–	–	–
O=c1[nH]cc(F)c(=O)[nH]1 [FLUOROURACIL]	1.25 µg/mL (≈ 9.61 µM)	5.64 µg/mL (≈ 43.4 µM)	2.47 µg/mL (≈ 19 µM)	1.28 µg/mL (≈ 9.84 µM)	2.14 µg/mL (≈ 16.5 µM)	3.09 µg/mL (≈ 23.8 µM)	1.41 µg/mL (≈ 10.8 µM)	–	–	–	–	–	–	–
COc1cc([C@H]2Oc3cc(-c4cc(=O)c5c(O)cc(O)cc5o4)ccc3O[C@@H]2CO)ccc1O [HYDNOCARPIN]	1.15 µg/mL (≈ 2.48 µM)	8.18 µg/mL (≈ 17.6 µM)	2.02 µg/mL (≈ 4.35 µM)	2.59 µg/mL (≈ 5.58 µM)	2.94 µg/mL (≈ 6.33 µM)	2 µg/mL (≈ 4.31 µM)	3.65 µg/mL (≈ 7.86 µM)	62%	83%	62%	42%	2.14 µg/mL (≈ 4.61 µM)	84.8%	–
COc1cc(/C=C(\CO)c2cc([C@H]3Oc4cc(-c5cc(=O)c6c(O)cc(O)cc6o5)ccc4O[C@@H]3CO)cc(OC)c2O)ccc1O [HYDNOWIGHTIN]	1.96 µg/mL (≈ 3.05 µM)	7.49 µg/mL (≈ 11.7 µM)	3.01 µg/mL (≈ 4.68 µM)	5.02 µg/mL (≈ 7.81 µM)	4.33 µg/mL (≈ 6.74 µM)	2.38 µg/mL (≈ 3.7 µM)	3.07 µg/mL (≈ 4.78 µM)	59%	80%	59%	24%	2.5 µg/mL (≈ 3.89 µM)	12.1%	Activity (Mus musculus [13]): Non-toxic; Activity (Mus musculus [14]): Non-toxic; Activity (Mus musculus [15]): Non-toxic; Activity (Mus musculus [16]): Non-toxic
NC(=O)NO [HYDROXYUREA]	5.29 µg/mL (≈ 69.6 µM)	7.37 µg/mL (≈ 96.9 µM)	1.96 µg/mL (≈ 25.8 µM)	2.27 µg/mL (≈ 29.8 µM)	3.18 µg/mL (≈ 41.8 µM)	4.79 µg/mL (≈ 63 µM)	2.67 µg/mL (≈ 35.1 µM)	–	–	–	–	7.54 µg/mL (≈ 99.1 µM)	–	–
COc1ccc2c(c1)c(CC(=O)O)c(C)n2C(=O)c1ccc(Cl)cc1 [INDOMETHACIN]	–	–	–	–	–	–	–	–	–	–	–	–	–	inhibition in vivo at 10 mg/kg (Mus musculus [17]): 78%
COc1cc([C@@H]2c3c(oc4cc(O)cc(O)c4c3=O)-c3cc(O)c(O)cc3[C@@H]2CO)ccc1O [NEOHYDNOCARPIN]	1.06 µg/mL (≈ 2.28 µM)	4.53 µg/mL (≈ 9.75 µM)	2.12 µg/mL (≈ 4.56 µM)	4.07 µg/mL (≈ 8.76 µM)	3.05 µg/mL (≈ 6.57 µM)	2.03 µg/mL (≈ 4.37 µM)	3.29 µg/mL (≈ 7.08 µM)	79%	85%	79%	6%	2.49 µg/mL (≈ 5.36 µM)	43.1%	–
CCCCC1C(=O)N(c2ccccc2)N(c2ccccc2)C1=O [PHENYLBUTAZONE]	–	–	–	–	–	–	–	–	–	–	–	–	–	inhibition in vivo at 50 mg/kg (Mus musculus [18]): 47%
